Data: article PMC2134812 (The Journal of Cell Biology, 1997)
“Also recorded” adds a separate entry of the source.

What was measured:
B5 and SH-SY5Y cells = assay: Competition of 125I-LIP2 binding; set-up: species or system human; conditions: 2 μM competitor, preincubated 1 h at 4°C, 10 nM 125I-LIP2
[1] = target: specific receptors (binding sites) for LIP2 on B5 human prostatic adenocarcinoma cells (human (endogenous in B5)); assay: radioligand binding
PC12 cells [2] = assay: F-actin redistribution in PC12 cells; format: cell-based, rat
How it was run: (§1)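 B5 cells and PC12 cells were seeded in RPMI-1640 with 1% horse serum, with PC12 cells on poly-D-lysine. After 18 h, cells were exposed for 2 min at 37°C to test peptide (10−7, 10−8 or 10−9 M) or 100 ng/ml NGF. For PC12, a control peptide was used at 10−6 and 10−7 M. Cells were PBS-washed, fixed in 3% paraformaldehyde for 20 min and permeabilised in 0.1% Triton X-100 for 2 min. F-actin was stained with phallacidin–BODIPY or phalloidin–rhodamine and examined by fluorescence microscopy.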

Trk protein [3] = assay: Trk tyrosine phosphorylation in PC12 cells overexpressing TrkA; format: cell-based; conditions: 200 ng/ml NGF, 5 min
How it was run: (§2)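 Confluent B5 cells or TrkA-overexpressing PC12 cells (10–15-fold TrkA) were stimulated for 5 min with test peptide at 10−9 or 10−7 M, or with NGF at 200 ng/ml. Lysates were immunoprecipitated with a pan-Trk antibody against the TrkA C-terminus and run on 7.5% SDS-PAGE. Blots were probed overnight at 4°C with HRP-anti-phosphotyrosine (1:2,500) and detected by ECL. They were then stripped and reprobed with pan-Trk antibody as a loading control.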

B5 cells = assay: F-actin redistribution in B5 cells; format: cell-based, human; conditions: 2 min at 37°C; LIP1, LIP2 or 100 ng/ml NGF
How it was run: as §1

Trk protein [4] = assay: Trk tyrosine phosphorylation in B5 cells; format: cell-based, human; conditions: 200 ng/ml NGF, 5 min
How it was run: as §2

PC12 cells [5] = assay: Neurite outgrowth in PC12 cultures; format: cell-based, rat; conditions: NGF-treated; data not shown
Trk protein [6] = conditions: ref Kaplan et al., 1991; cited from earlier work
chick embryo DRG ganglia = assay: Neurite outgrowth in dorsal root ganglia; format: cell-based; conditions: 10 ng of mouse NGF; data not shown
How it was run: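 Dorsal root ganglia were dissected from 9-day-old chick embryos. They were cultured with test peptides at 10−7, 10−8 and 10−9 M, or with 10 ng mouse NGF. Neurite outgrowth was scored.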

Molecule: α2-macroglobulin
- Inhibition of 125I-LIP2 binding (in words) (B5 and SH-SY5Y cells): No significant inhibitory effect

Molecule: α-melanocyte stimulating hormone
- Inhibition of 125I-LIP2 binding (in words) (B5 and SH-SY5Y cells): No significant inhibitory effect

Molecule: somatostatin
- Inhibition of 125I-LIP2 binding (in words) (B5 and SH-SY5Y cells): No significant inhibitory effect

Molecule: vasopressin
- Inhibition of 125I-LIP2 binding (in words) (B5 and SH-SY5Y cells): No significant inhibitory effect

Molecule: methionine enkephalin
- Inhibition of 125I-LIP2 binding (in words) (B5 and SH-SY5Y cells): No significant inhibitory effect

Molecule: 125I-LIP2 (iodinated 38aa synthetic peptide, sequence -40 to -3 of the rat NGF precursor)
- Kd, high affinity binding site [1]: 2.8 nM
- Kd, low affinity binding site [1]: 48 nM

Molecule: bombesin
- Inhibition of 125I-LIP2 binding (in words) (B5 and SH-SY5Y cells): No significant inhibitory effect

Molecule: substance P
- Inhibition of 125I-LIP2 binding (in words) (B5 and SH-SY5Y cells): No significant inhibitory effect

Molecule: aprotinin
- Inhibition of 125I-LIP2 binding (in words) (B5 and SH-SY5Y cells): No significant inhibitory effect

Molecule: vasoactive intestinal peptide [vasoactive intestinal peptide (VIP)]
- Inhibition of 125I-LIP2 binding (in words) (B5 and SH-SY5Y cells): No significant inhibitory effect

Molecule: neurotensin
- Inhibition of 125I-LIP2 binding (in words) (B5 and SH-SY5Y cells): No significant inhibitory effect

Molecule: pepstatin A
- Inhibition of 125I-LIP2 binding (in words) (B5 and SH-SY5Y cells): No significant inhibitory effect

Molecule: epidermal growth factor
- Inhibition of 125I-LIP2 binding (in words) (B5 and SH-SY5Y cells): No significant inhibitory effect

Molecule: LIP2 (38aa synthetic peptide, sequence -40 to -3 of the rat NGF precursor), unlabelled
- Kd [1]: 200 to 400 nM

Molecule: [Tyr^8] bradykinin (RPPGFSPYR; Bradykinin; UniProt P01042 381-389, looked up, variant F8Y)
- F-actin redistribution, control peptide (PC12 cells [2]; 10^−6 and 10^−7 M): had no effect

Molecule: cytochrome c
- Inhibition of 125I-LIP2 binding (in words) (B5 and SH-SY5Y cells): No significant inhibitory effect

Molecule: ubiquitin
- Inhibition of 125I-LIP2 binding (in words) (B5 and SH-SY5Y cells): No significant inhibitory effect

Molecule: leupeptin
- Inhibition of 125I-LIP2 binding (in words) (B5 and SH-SY5Y cells): No significant inhibitory effect

B1: NGF: mature 118aa NGF peptide (protein)
chain: SSTHPVFHMGEFSVCDSVSVWVGDKTTATDIKGKEVTVLAEVNINNSVFRQYFFETKCRASNPVESGCRGIDSKHWNSYCTTTHTFVKALTTDEKQAAWRFIRIDTACVCVLSRKATRRG
- Trk tyrosine phosphorylation, NGF (Trk protein [3]): phosphorylation of Trk
- F-actin redistribution (B5 cells): neither NGF nor the peptides induced F-actin rearrangement in B5 cells; also recorded: had no effect on B5 cells
- Trk tyrosine phosphorylation, NGF (Trk protein [4]): phosphorylation of Trk
- Neurite outgrowth, NGF (PC12 cells [5]): dense neurite outgrowth
- Inhibition of 125I-LIP2 binding (in words) (B5 and SH-SY5Y cells): did not show any significant inhibition
- Time to trk tyrosine phosphorylation by NGF (Trk protein [6]): ≤ 1 min
- F-actin redistribution, NGF (PC12 cells [2]; 2 min at 37°C, 100 ng/ml NGF): more abundant ruffling
- Neurite outgrowth, NGF (chick embryo DRG ganglia): dense neurite outgrowth
